Test results taken from ChEMBL document CHEMBL4665728, “Synthesis and evaluation of 1,2,4-oxadiazole derivatives as potential anti-inflammatory agents by inhibiting NF-κB signaling pathway in LPS-stimulated RAW 264.7 cells” (Bioorg Med Chem Lett, 2020).
The source made the active and inactive calls. The rule behind the calls is not given here.

Assays:
RAW264.7 [1] = experiment: Antiinflammatory activity against mouse RAW264.7 cells assessed as inhibition of LPS-stimulated NO production at 20 uM relative to control; format: functional; design: scale not given: the % may be the effect or the level left
In short: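 NO production by RAW264.7 cells stimulated with LPS; inhibitory ratio expressed relative to the LPS-treated group.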

[2] = Cytotoxicity against mouse RAW 264.7 assessed as cell viability at 20 uM incubated for 24 hrs by MTT assay (reference value: 100%); format: cell-based, RAW264.7; details: RAW 264.7 cells, read-out: Activity
In short: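 MTT viability of RAW264.7 cells at 20 µM, expressed as percent of DMSO vehicle control (100%); above 75% viability counted as non-toxic; doxorubicin used as control drug.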

RAW264.7 [3] = experiment: Antiinflammatory activity against mouse RAW264.7 cells assessed as inhibition of TNFalpha-stimulated NF-kappaB activation by luciferase assay; format: functional, cell-based
RAW264.7 [4] = experiment: Antiinflammatory activity against mouse RAW264.7 cells assessed as inhibition of LPS-stimulated NO production; format: functional, cell-based
In short: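 IC50 for inhibition of NO release by LPS-stimulated RAW264.7 macrophages; IC50 taken as the mean of three independent experiments.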

RAW264.7 [5] = experiment: Antiinflammatory activity against mouse RAW264.7 cells assessed as reduction in LPS-induced TNFalpha mRNA expression at 3 to 6 uM incubated for 24 hrs by qRT-PCR analysis; format: functional, cell-based; details: dose microM 3-6, time 24.0 hrs
In short: (§1)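 Cells co-treated with compound at several concentrations plus LPS (1 µg/mL) for 24 h; IL-6, IL-1β and TNFα mRNA by qRT-PCR, expressed as ratio to reference gene; mean ± SD, n = 3.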

RAW264.7 [6] = experiment: Antiinflammatory activity against mouse RAW264.7 cells assessed as reduction in LPS-induced IL6 mRNA expression at 3 to 6 uM incubated for 24 hrs by qRT-PCR analysis; format: functional, cell-based; details: dose microM 3-6, time 24.0 hrs; in short: as §1
RAW264.7 [7] = experiment: Cytotoxicity against mouse RAW 264.7 assessed as reduction in cell viability up to 100 uM incubated for 24 hrs by MTT assay; format: cell-based; details: raw264.7, 24 h
In short: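 MTT viability of RAW264.7 cells across 0 to 100 µM, compared with vehicle control.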

RAW264.7 [8] = experiment: Antiinflammatory activity against mouse RAW264.7 cells assessed as reduction in LPS-induced p65 phosphorylation at 3 to 6 uM incubated for 45 mins by Western blot analysis; format: functional, cell-based; details: dose microM 3-6, time 45.0 min
In short: (§2)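 RAW264.7 cells treated with a range of concentrations for 45 min; phospho-p65, p65, IκBα and β-actin detected by Western blot; three independent experiments.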

RAW264.7 [9] = experiment: Antiinflammatory activity against mouse RAW264.7 cells assessed as reduction in LPS-induced IkappaBalpha phosphorylation at 3 to 6 uM incubated for 45 mins by Western blot analysis; format: functional, cell-based; details: dose microM 3-6, time 45.0 min; in short: as §2
RAW264.7 [10] = experiment: Antiinflammatory activity against mouse RAW264.7 cells assessed as degradation in LPS-induced IkappaBalpha phosphorylation at 3 to 6 uM incubated for 45 mins by Western blot analysis; format: functional, cell-based; details: dose microM 3-6, time 45.0 min; in short: as §2
RAW264.7 [11] = experiment: Antiinflammatory activity against mouse RAW264.7 cells assessed as reduction in LPS-induced IL1beta mRNA expression at 3 to 6 uM incubated for 24 hrs by qRT-PCR analysis; format: functional, cell-based; details: dose microM 3-6, time 24.0 hrs; in short: as §1
RAW264.7 [12] = experiment: Antiinflammatory activity against mouse RAW264.7 cells assessed as inhibition of LPS-stimulated nuclear translocation of p65 at 20 uM preincubated for 1 hr followed by LPS addition and measured after 24 hrs by fluorescence microscopic method; format: functional, cell-based
In short: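 RAW264.7 cells pretreated 1 h, then stimulated with LPS (1 µg/mL) or vehicle for 24 h; p65 immunostained and localisation viewed in overlaid fluorescence images; three individual experiments.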

RAW264.7 [13] = experiment: Antiinflammatory activity against mouse RAW264.7 cells assessed as inhibition of LPS-stimulated iNOS protein expression at 3 to 6 uM preincubated followed by LPS addition by Western blot analysis; format: functional, cell-based; details: dose microM 3-6
In short: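 iNOS protein in LPS-stimulated RAW264.7 cells detected by Western blotting; mean ± SD, n = 3.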

Compound	Activity (RAW264.7 [1]) [%]	viability at 24 h, 20 µM [2] [%]	also measured
c1cc2cc(-c3noc(C4CCOCC4)n3)ccc2[nH]1	2.75	95.7	
Fc1ccccc1-c1nc(-c2ccc3[nH]ccc3c2)no1		26.4	
c1ccc(-c2noc(-c3ccccc3)n2)cc1		42.1	
COc1ccccc1-c1nc(-c2ccc3[nH]ccc3c2)no1		45	
c1cc2cc(-c3noc(C4CCC4)n3)ccc2[nH]1	57.58	85.4	
c1ccc(-c2nc(-c3cnccn3)no2)cc1		46.2	
c1ccc(-c2nc(-c3ccncc3)no2)cc1	43.13	89	
c1ccc(-c2nc(-c3cccc4[nH]ccc34)no2)cc1	45.71	64.3	IC50 (RAW264.7 [3]): 13.8 µM; IC50 (RAW264.7 [4]): 27 µM
c1ccc(-c2nc(-c3c[nH]c4ccccc34)no2)cc1		11.6	
c1cc2cc(-c3noc(C4CCCCC4)n3)ccc2[nH]1		68.8	
C[C@@H]1C[C@H]2[C@@H]3CCC4=CC(=O)C=C[C@]4(C)[C@@]3(F)[C@@H](O)C[C@]2(C)[C@@]1(O)C(=O)CO [DEXAMETHASONE]			IC50 (RAW264.7 [4]): 4.16 µM
c1ccc(-c2nc(-c3ccc4ccccc4c3)no2)cc1	63.58	86.2	
Cc1ccccc1-c1nc(-c2ccc3[nH]ccc3c2)no1	47.22	85.3	
c1ccc(-c2nc(-c3ccc4cc[nH]c4c3)no2)cc1		31	
c1ccc(-c2nc(Cc3cccc4ccccc34)no2)cc1	41.64	92.8	
COc1cccc(-c2nc(-c3ccc4[nH]ccc4c3)no2)c1	53.94	88.1	

Compound	Activity (RAW264.7 [1]) [%]	viability at 24 h, 20 µM [2] [%]	also measured
c1ccc(-c2nc(-c3ccc4[nH]ccc4c3)no2)cc1	46.76	79.4	
Cc1ccc(-c2nc(-c3ccc4[nH]ccc4c3)no2)cc1		51.2	
C#Cc1ccc(-c2nc(-c3ccc4[nH]ccc4c3)no2)cc1		23.6	
CSc1ccc(-c2nc(-c3ccc4[nH]ccc4c3)no2)cc1		22.8	
c1coc(-c2nc(-c3ccc4[nH]ccc4c3)no2)c1	86.6	99	Activity (RAW264.7 [5]): Dose-dependent effect; Activity (RAW264.7 [6]): Dose-dependent effect; IC50 (RAW264.7 [3]): 1.35 µM; IC50 (RAW264.7 [4]): 12.8 µM; Activity (RAW264.7 [7]): Non-Toxic; Activity (RAW264.7 [8]): Active; Activity (RAW264.7 [9]): Dose-dependent effect; Activity (RAW264.7 [10]): Dose-dependent effect; Activity (RAW264.7 [11]): Dose-dependent effect; Activity (RAW264.7 [12]): Active; Activity (RAW264.7 [13]): Active
c1ccc(-c2nc(C3CCCC3)no2)cc1	34.28	85.4	
c1ccc(Cc2noc(-c3ccccc3)n2)cc1	39.33	89.6	
C(=C\c1noc(-c2ccccc2)n1)/c1ccccc1		28.2	
c1ccc(-c2nc(Cc3cccs3)no2)cc1	48.24	85.2	
c1ccc(-c2nc(-c3cccc4ccccc34)no2)cc1	59.89	90.4	
Oc1ccc(-c2nc(-c3ccc4[nH]ccc4c3)no2)cc1		36.5	
Fc1cccc(-c2nc(-c3ccc4[nH]ccc4c3)no2)c1		17.2	
COc1ccc(-c2nc(-c3ccc4[nH]ccc4c3)no2)cc1		41.3	
Fc1ccc(-c2nc(-c3ccc4[nH]ccc4c3)no2)cc1		16.8	
CC(C)C[C@H](NC(=O)[C@H](Cc1ccccc1)NC(=O)c1cnccn1)B(O)O [BORTEZOMIB]			IC50 (RAW264.7 [3]): 0.03 µM
C1=CCC(c2nc(-c3ccc4[nH]ccc4c3)no2)C1		24.3	
